Only a selection was taken, and hits are over-represented in it overall.
UPR XBP1 act: activators of adaptive arm of unfolded protein response (XBP1) | CHO-XBP1 luciferase reporter, IRE1-XBP1 UPR activation, luminescence; percent of tunicamycin response, DMSO as zero | activation, % at 20 µM | 330,000 tested, 0.33% active | AID 463104;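 active = versus positive control, 20 µM dose yields 30% or more activation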;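 also: 100% = tunicamycin at 10 µg/mL and 0% = DMSO only wells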
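Material: IRE1-XBP1 luciferase reporter CHO line / Quantity: one thousand reporter cells per well / Buffer or medium: F12 with 10% serum / Compound: 20 µM single concentration, DMSO 1% / Times: 6 h treatment, 37 °C / Detection: Steady-Glo luciferase glow luminescence, 10 min after reagent addition / Benchmarks: tunicamycin high, DMSO low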
CHOP inhibitor: inhibitors of CHOP induction in ER stress response; 220,000 tested, 3.8% active; CHO-K1 CHOP-promoter luciferase, tunicamycin-induced, 15-18 h; inhibition, % at 10 µM; AID 2732;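 active = compounds that reduced the stress-induced luciferase reporter signal by more than about 70% of percent inhibition, limit read from the data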;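 also: 0% = tunicamycin plus vehicle and 100% = wells without tunicamycin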
Bfl-1 A1 inh: inhibitors of the anti-apoptotic protein A1, read as caspase activation. 330,000 tested, 0.066% active. MEF A1-2A-BIM cells, Caspase-Glo 3/7 luminescence, 3 h; percent of clofoctol response, vehicle zero. caspase activation, % (test concentration not listed);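 active = over half of replicate activation scores above 10%, or exactly half above 10 with the replicate mean above 10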
UPR CHOP act: apoptotic UPR (CHOP) activation; 330,000 tested, 0.34% active; activation, % at 10 µM; AID 449763; CHO-CHOP luciferase reporter, luminescence; percent of tunicamycin response over DMSO baseline;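 active = at 10 µM dose, activation of 40% or more, normalized to positive control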;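 also: 100% = tunicamycin at 10 µg/mL and 0% = DMSO alone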
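Dosing – one dose, 10 µM in 0.5% DMSO · System – CHO-CHOP cells, stable luciferase reporter of PERK-eIF2a-CHOP signalling · Input – 500 cells/well · Control set – tunicamycin 10 µg/mL final as positive, DMSO-only wells as negative · Timing – 6 h compound treatment, 37 °C · Measure – % activation vs tunicamycin · Technique – luminescence read with Steady-Glo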
Numbers without * were called inactive; ? = inconclusive; nt = no result given.

SMILES	UPR XBP1 act	CHOP inhibitor	Bfl-1 A1 inh	UPR CHOP act
CCCCOc1ccc(CNC(=S)N/N=C/c2ccc(OC)c(OC)c2)cc1	-1	88*	-1	2
CCCc1nc2sc3c(=O)n(N)cnc3c2c2c1CCCC2	6	74*	0	4
COc1ccc(OCC(=O)Nc2cccc(-c3nc4ccccc4o3)c2)cc1	0	75*	-5	2
Cc1ccc(S(=O)(=O)N2CCOC23CCN(C(=O)c2ccccc2Br)CC3)cc1	-4	nt	0	1
Cc1cccc(C)c1OCC(=O)OC/C(O)=C(\C#N)c1nc2ccccc2[nH]1	-4	58	0	0
CCNc1nc(SCC(=O)Nc2ccc(Cl)c(Cl)c2)nc(N(C)C)n1	1	79*	1	0
C[C@H](CO)N1C[C@H](C)[C@@H](CN(C)S(=O)(=O)c2ccccc2)Oc2ccc(NC(=O)NC3CCCCC3)cc2C1=O	0	nt	1	1
Cn1ncc(Cl)c1C(=O)Nc1cccc(Cl)c1	0	1	0	-1
Cc1ccc(C)c(OCC(=O)N/N=C/c2c(C)nn(-c3ccccc3)c2Cl)c1	-1	83*	0	1
Cc1ccc(C(=O)N/C(=C\c2cn(S(=O)(=O)N(C)C)c3ccccc23)C(=O)NCCCN2CCOCC2)cc1	-2	nt	1	1
Cn1c(=O)[nH]c(NCCc2ccc(O)cc2)c([N+](=O)[O-])c1=O	-1	nt	0	1
O=C(NN=C1c2ccccc2-c2ccccc21)c1cccc(Br)c1	9	77*	?	39
O=C(Nc1ccccc1-c1ccccc1)c1ccc(=O)[nH]n1	-2	nt	0	3
CCCCCc1cc(=O)oc2c(C(CCN3CCCC3)c3ccc(N(C)C)cc3)c(OC)cc(OC)c12 (stereo not drawn)	10	43	0	4
CNC(=O)N(O)C1N(NC(=O)Nc2ccccc2)C(=S)SC1(C)C (stereo not drawn)	-1	nt	1	2
Cc1ccc(CNC(=O)c2ccc3nc4[nH]c5ccccc5c4nc3c2)cc1	nt	94*	nt	nt
O=S(=O)(NCCNC/C=C/c1ccc(Br)cc1)c1cccc2cnccc12	nt	95*	nt	nt
CC(=NCC1CCNCC1)C1=C(O)CC(C)(C)CC1=O	-3	78*	-1	-3
Cc1cccc(C)c1NC(=O)c1cccc2c1-c1ccccc1C2=O	2	78*	0	2
Cc1ccc(Sc2nc3c(c(=O)[nH]c(=O)n3C)n2CCc2ccccc2)cc1	0	95*	0	2
CC(=O)OCc1c(C(F)(F)F)nn(C)c1Oc1cccc(C(F)(F)F)c1	-1	75*	-1	2
CCOC(=O)c1sc(Nc2ccc(OCC)cc2)nc1C	5	73*	0	2
Cc1c(C(=O)NC2CCCc3ccccc32)oc2ccc(S(=O)(=O)N3CCCCC3)cc12 (stereo not drawn)	14	85*	0	1
CCCNS(=O)(=O)c1ccc(CCC(=O)Nc2cc(Cl)ccc2Oc2ccccc2)cc1	nt	90*	nt	nt
CCCCCCn1c(CN2CCCCC2CC)nc2c1c(=O)n(C)c(=O)n2C (stereo not drawn)	-5	92*	0	4
SMILES	UPR XBP1 act	CHOP inhibitor	Bfl-1 A1 inh	UPR CHOP act
CCCc1nnc(NC(=O)c2nc(S(=O)(=O)Cc3ccc(C)cc3)ncc2Cl)s1	-5	nt	1	31
Cc1ccccc1C(=O)NC(=S)Nc1ccc(S(=O)(=O)N(C)c2ccccc2)cc1	-4	77*	-1	0
COC(=O)C(CCSC)NS(=O)(=O)c1ccc(Cl)cc1 (stereo not drawn)	5	-13	0	-3
O/N=C\c1ccc(-c2ccccc2)o1	4	41	-2	7
CN(Cc1ccccc1F)C(=O)c1ccc2c(=O)n3c(nc2c1)CCC3	-2	nt	0	3
CC1CCN(C(=O)COC(=O)c2ccc(Cl)nc2)CC1	2	nt	1	4
O=C(Nc1ccc(S(=O)(=O)Nc2ncccn2)cc1)c1ccccc1Br	-5	nt	-1	3
CCOC(=O)NC(c1ccccc1)C1CCCCC1=O (stereo not drawn)	0	-30	0	1
CCCN(CCC)c1nc(NC2CCN(C(=O)OCC)CC2)nc(OC)n1	-5	72*	0	2
Cc1ccccc1CSCCNC(=O)COc1ccc(Cl)cc1	-3	75*	-1	0
COc1ccccc1-c1cc(C(F)(F)F)nc(N2CCN(c3ccccc3)CC2)n1	0	23	0	0
Cc1ccc2c(c1)c(C)c(C)n2CC(O)Cn1nnc2ccccc21 (stereo not drawn)	1	84*	-1	6
CS(=O)(=O)N1CCN(c2ccc(NC(=O)c3ccc(-c4ccc(Cl)cc4)o3)cc2)CC1	0	75*	0	2
CCc1nnc(NC(=O)CSc2nc(-c3ccccc3)c(-c3ccccc3)o2)s1	1	84*	-2	-1
O=C(COC(=O)c1cc(-c2ccc(Cl)s2)nc2ccccc12)NCc1ccco1	-4	81*	-1	1
CC(C)(C)c1cc(CCC(=O)Nc2ccncc2)cc(C(C)(C)C)c1O	0	nt	0	0
CCC1(c2ccccc2)NC(=O)N(CC(=O)Nc2ccc(S(=O)(=O)Nc3ncccn3)cc2)C1=O (stereo not drawn)	-1	nt	1	-1
Cc1cc(C(=O)COc2cccnc2[N+](=O)[O-])c(C)n1-c1ccccc1	-5	75*	-1	-10
O=[N+]([O-])c1ccccc1NCc1c(O)ccc2ccccc12	-5	89*	0	0
COc1ccccc1NC(=O)c1nnn(CC(=O)Nc2cccc(SC)c2)c1N	-1	70*	0	-3
Clc1ccc2nc(N3CCNCC3)nc(-c3ccccc3)c2c1	23	nt	0	2
O=S(=O)(NCCc1csc(-c2cccnc2)n1)c1ccc(Cl)s1	-3	78*	0	-2
CCn1c(CNC(=O)COc2ccc(C(C)C)cc2)nnc1SCC(=O)Nc1ccccc1	-2	16	2	1
C[C@H](NC(=O)c1ccccc1)C(=O)N1CCN(c2ccccc2)CC1	0	nt	2	1
CCOc1cc(-c2nc(-c3ccc(OC)cc3)no2)cc(OCC)c1OCC	0	26	1	1
Cc1cccc(N(C(=O)Cn2nnc3ccccc32)C(C(=O)NC(C)(C)C)c2ccsc2)c1C (stereo not drawn)	2	34	0	-2
COc1cccc(NC(=O)Nc2cc(C(=O)O)ccc2C)c1	1	11	0	-1

Screening data deposited in PubChem by several laboratories.
